Screening results as filed in PubChem BioAssay.
UPR CHOP act: apoptotic UPR (CHOP) activation; CHO-CHOP luciferase reporter, luminescence; percent of tunicamycin response over DMSO baseline; activation, % at 10 µM; actives 0.34% (n = 330,000); AID 449763;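 active = at 10 µM dose, activation of 40% or more, normalized to positive control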
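Assay system: CHO cells with stable CHOP pathway luciferase reporter; Buffer or medium: F12 plus 10% serum; Times: 16-18 h cell attachment, then 6 h compound exposure, 37 °C; Signal: luciferase luminescence; Read-out basis: percent activation relative to tunicamycin control; Control set: tunicamycin high control, DMSO low control.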
A1 inh: inhibitors of the anti-apoptotic protein A1, read as caspase activation; AID 2462; caspase activation, % (no concentration beside the values); actives 0.066% (n = 330,000); MEF A1-2A-BIM cells, Caspase-Glo 3/7 luminescence, 3 h; percent of clofoctol response, vehicle zero;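 active = over half of replicate activation scores above 10%, or exactly half above 10 with the replicate mean above 10; inconclusive = replicate mean below 10 yet half the replicates above 10; inactive = over half of replicates below 10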
XBP1 UPR activ: adaptive UPR (XBP1) activation; activation, % at 20 µM; CHO-XBP1 luciferase reporter, IRE1-XBP1 UPR activation, luminescence; percent of tunicamycin response, DMSO as zero; actives 0.33% (n = 330,000);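 active = versus positive control, 20 µM dose yields 30% or more activation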
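Material: CHO cell line with stable XBP1 luciferase reporter; buffer or medium: F12 medium containing 10% fetal bovine serum; compound: single point, 20 µM final compound, 1% DMSO; incubation: 6 h treatment, 37 °C; measured by: glow luminescence from Steady-Glo reagent; evaluation: activation, % of tunicamycin; control set: tunicamycin high, DMSO low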
CHOP inh: inhibitors of CHOP induction in ER stress response; inhibition, % at 10 µM; CHO-K1 CHOP-promoter luciferase, tunicamycin-induced, 15-18 h; actives 3.8% (n = 220,000);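 active = compounds that reduced the stress-induced luciferase reporter signal by more than about 70% of percent inhibition, limit read from the data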
Hits are given with their value; – = inactive; ? = inconclusive; · = not tested or not shown; ! = not active in a repeat. The sample as a whole holds a higher share of hits than the screen did.

SMILES | UPR CHOP act | A1 inh | XBP1 UPR activ | CHOP inh
Cc1ncc(C(=O)O)c(C(=O)O)c1N | – | – | – | –
CC(C)(C)n1nc(-c2ccc(Cl)cc2)c2c(N)ncnc21 | – | – | – | 84.3
CN(C)c1ccc(N/C(N)=N/c2nc(C(F)(F)F)cc(C(F)(F)F)n2)cc1 | – | – | – | 85
Cc1ccc(C2(C)NC(=O)N(CC(=O)Nc3ccccc3N3CCCC3)C2=O)cc1 (configuration not stated) | – | – | – | ·
O=C(NC1CCCCC1)c1ccc(-n2cncn2)c([N+](=O)[O-])c1 | – | – | – | ·
CC1=C(C(=O)OCC(C)C)C(c2cccc(F)c2)N2C(=O)C(C)SC2=N1 (configuration not stated) | – | – | – | 78.2
CCOC(=O)c1[nH]c(C)c(C(=O)OCC)c1C | – | – | – | –
CCOC(=O)c1sc2nccc(N(C)C)c2c1N=CNOCc1ccccc1 | – | – | – | 75.1
O=C(O)c1ccc(C2NCC(c3ccccc3Cl)c3c2[nH]c2ccccc32)cc1 (configuration not stated) | – | – | – | –
Cn1c(-c2cc3c(C(F)(F)F)nn(C)c3s2)n[nH]c1=S | – | – | – | –
O=C(Nc1ccc(Cl)cc1)Nc1cccc2nsnc12 | – | – | – | 73.0
COC(CN(C(=O)CCl)C(C(=O)NC1CCCCC1)c1ccc(Cl)cc1)OC (configuration not stated) | – | – | – | –
CC(=O)c1cccc(NS(=O)(=O)c2ccc(N/C=C\C(=O)c3ccc(F)cc3)cc2)c1 | – | – | – | 83.7
Cc1ccc(/C=C/c2ccc(=O)n(Cc3ccc(F)cc3)n2)cc1 | – | – | – | 78.8
C=CC[n+]1c(-c2ccc(C)cc2)csc1Nc1c(C)n(C)n(-c2ccccc2)c1=O | – | – | – | –
COc1ccc(-c2nn3c(-c4ccc(F)cc4)nnc3s2)cc1 | – | – | – | 83
O=c1cc(O)c2c(=O)n(Cc3ccccc3)c3ccccc3c2o1 | – | – | – | –
CC1CC(C)CN(C(=O)c2ccc(-c3ccc([N+](=O)[O-])cc3)o2)C1 (configuration not stated) | – | 10 | – | ·
Cc1cc(C)c(NS(=O)(=O)c2ccc3c(c2)NC(=O)C(C)C(=O)N3)c(C)c1 (configuration not stated) | – | · | – | ·
COC(CNC(=O)CNC(=S)N(Cc1ccccc1)Cc1cccnc1)OC | – | – | – | –
CC(C)c1ccc(S(=O)(=O)N2CCN(CC(=O)Nc3ccc4c(c3)OCO4)CC2)cc1 | – | – | – | –
O=C(COc1ccc(S(=O)(=O)NC2CCCCC2)cc1Cl)Nc1ccc2c(c1)OCO2 | – | – | – | 86
CC1(C)CC(c2nc(-c3ccc([N+](=O)[O-])cc3)cs2)CCO1 (configuration not stated) | – | – | – | –
O=C1CC(CSc2ccc(Cl)cc2)=NN1 | – | – | – | –
Clc1ccc(OCc2nn3c(C4CCCCC4)nnc3s2)c(Cl)c1 | – | – | – | 87
SMILES | UPR CHOP act | A1 inh | XBP1 UPR activ | CHOP inh
Cc1ccc(C(=O)/C=C/Nc2cccc(O)c2)cc1 | – | – | – | –
CCOc1cccc(CNc2ccc(O)cc2)c1OCc1ccccc1Cl | – | – | – | –
COC(=O)CSc1nnc(-c2ccoc2C)n1-c1ccc(OC)cc1 | – | ? | – | –
COC(=O)c1ccccc1NC(=O)COC(=O)c1ccccc1N=Nc1ccc(N(C)C)cc1 | – | – | – | –
CC(OC(=O)CCc1nc2ccccc2c(=O)[nH]1)C(=O)c1ccc(C(C)(C)C)cc1 (configuration not stated) | – | – | – | 92
Cc1snc2sc(C(=O)c3ccc(Br)cc3)c(N)c12 | – | – | – | 92.5
Cc1cnc(C(=O)OCC(=O)NC(=O)NC(C)C)cn1 | – | – | – | 77
Cc1ccc(C)c(S(=O)(=O)N/N=C/c2cccnc2)c1 | – | – | – | 72
CSCCC(NC(=O)c1ccco1)C(=O)OCC(=O)N(Cc1ccccc1)C(C)(C)C (configuration not stated) | – | – | – | ·
Cc1ccccc1NC(=O)CNc1ccccc1C(=O)NCc1ccco1 | – | – | – | –
O=C(NNC1=Nc2cc([N+](=O)[O-])ccc2OC1)c1ccccc1Cl | – | – | – | –
CCc1ccccc1NCC(=O)Nc1ccc(Cl)c(C(F)(F)F)c1 | – | – | – | 79
